In paper PMC6086215 (Photoacoustics, 2018):

Columns and labels:
[1] = Absolute fluorescence quantum yield; format: physicochemical; conditions: Seronorm vs glucose solution
[2] = In vitro photoacoustic spectra and signal vs concentration in agar phantom; format: physicochemical; conditions: in glucose solution 5.5% and serum; spectra 680–970 nm, step 5 nm
Procedure, shortened: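 Dyes were diluted in 5.5% glucose (plus 5% DMSO for the conjugate) or incubated 1 h at RT in human serum (HSA 47.8 g/L). Samples were loaded in PE-100 tubes in 2% agar phantoms and read at 21 MHz, 40 dB gain, persistence 3, 680–970 nm in 5 nm steps. Signals were normalized to diluted India ink. Peak signal was plotted against concentration and slopes (μM−1) compared. Data are mean ± SD.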

[3] = test system: tumor, brain, lung, liver, kidneys, heart and spleen; assay: Ex vivo optical imaging of harvested organs and tumors; format: in vivo, BALB/c nu/nu mice; conditions: 24 h post-injection, 200 nmol i.v., harvested organs, n = 5/group
Procedure, shortened: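 Nude mice bearing s.c. right-flank xenografts (5 million A431 or 2 million U-87MG cells, ~14 days) received 200 nmol test compound or parent dye in 0.2 mL i.v. via the tail vein (n=5/group). At the end, FITC-albumin (100 mg/kg i.v.) was given 5 min before sacrifice. Tumor and organs were excised for optical imaging, with tumor ROIs and no background correction.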

U-87MG tumors = assay: Fluorescence microscopy of U-87MG tumor cryosections; format: in vivo, BALB/c nu/nu mice; conditions: U-87MG tumors excised 24 h after injection
Procedure, shortened: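 U-87MG tumors were excised 24 h after i.v. test compound or parent dye, with FITC-albumin given 5 min before sacrifice to estimate permeability. Tumors were embedded in OCT, fresh-frozen in ice-cold isopentane, and cryosectioned. Probe and FITC distribution were viewed by fluorescence stereomicroscopy.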

[4] = no reference given, cited from earlier work
[5] = test system: U-87MG tumors (high αvβ3 expression); assay: In vivo photoacoustic imaging of tumor uptake, U-87MG xenograft; parameters: species or system BALB/c nu/nu mice; conditions: U-87MG tumor bearing mice, n = 5/group

- increase of fluorescence efficiency in Seronorm compared to glucose solution [1]: 5 fold
- maximum photoacoustic peak [2]: 800 nm
- ex vivo optical imaging, organ distribution [3]: accumulated mainly in liver and kidney
SMILES: CC1(C)C(/C=C/C=C/C=C/C=C2\N(CCCCS(=O)(=O)O)c3ccc4ccccc4c3C2(C)C)=[N+](CCCCS(=O)(=O)[O-])c2ccc3ccccc3c21 [ICG, Indocyanine green]
- microscopic fluorescence distribution in tumor cryosections (U-87MG tumors): only a patchy and weak signal
- blood half-life ([4]; in human): 3 to 5 min
- photostability [4]: low photostability
- solubility in aqueous media [4]: low solubility in aqueous media with strong tendency to form aggregates
- time of peak photoacoustic signal in tumor post-injection ([5]; 200 nmol i.v. tail vein): 15 min
- photoacoustic signal reduction at 60 min compared to 15 min ([5]; 200 nmol i.v.): 70%
